MC4R antagonist – blocks human MC4R cAMP signaling; 360,000 compounds, 0.48% hits; AID 540295; inhibition, % at 6.5 µM; MC4R-expressing cells, MTII-stimulated cAMP, LANCE TR-FRET; P32245;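 active means inhibition above its plate's cutoff, the mean of tested wells on that plate plus 3 SD, cut at about 29% in these data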
Target sequence (P32245 whole entry, looked up): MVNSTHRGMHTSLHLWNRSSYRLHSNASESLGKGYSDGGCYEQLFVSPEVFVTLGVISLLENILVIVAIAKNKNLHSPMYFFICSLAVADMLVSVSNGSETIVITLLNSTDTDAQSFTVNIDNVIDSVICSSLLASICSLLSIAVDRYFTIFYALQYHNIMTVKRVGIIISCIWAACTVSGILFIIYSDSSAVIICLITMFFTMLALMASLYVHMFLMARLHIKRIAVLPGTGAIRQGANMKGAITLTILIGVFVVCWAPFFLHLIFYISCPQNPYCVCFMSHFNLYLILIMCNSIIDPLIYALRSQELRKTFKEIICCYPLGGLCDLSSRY
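Assay system: human MC4R-expressing U2OS cells; reagent: Melanotan II stimulation of cells; dosing: 6.5 µM single dose; timing: compound 30 min, challenge 1 h, detection 1 h; signal: TR-FRET cAMP assay; replicates: one well per compound, no replicates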
ABHD5 PLIN5 PPI – inhibitors of human ABHD5-perilipin-5 interaction; Q00G26+Q8WTS1; Split G. princeps luciferase complementation, luminescence, 4 h; inhibition, % at 4 µM; 360,000 compounds, 0.78% hits;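 active means inhibition above the mean inhibition across every tested compound plus 3 SD, cut at about 22% in these data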
MC4R ag barr – agonists of human melanocortin 4 receptor (MC4R) beta-arrestin; 360,000 compounds, 0.98% hits; P32245; U2OS MC4R beta-arrestin complementation, luminescence; percent of melanotan II response, DMSO zero; activation, % at 8.9 µM;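 active means activation above a per-plate cutoff, the mean activation of sample wells on that plate plus 3 SD, cut at about 8% in these data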
PfGluPho inh – PfG6PD (Plasmodium falciparum) enzyme inhibition. 350,000 compounds, 0.78% hits. inhibition, % at 20 µM. PfGluPho enzyme, NADPH resazurin-diaphorase fluorescence;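 active means inhibition reaching at least a set limit at 20 µM in the primary screen, cut at about 59% in these data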
B2AR ag – human beta-2 adrenergic receptor agonism by FAP. P07550. Am2.2-beta2AR cells, FAP receptor internalization, flow cytometry. response, % (test concentration not listed). 340,000 compounds, 0.43% hits. AID 504454;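 active means response above a set limit, near 3 SD of response in nonfluorescent compounds, cut at about 42% in these data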
Each line names hits and unclear results; the compound was inactive in the other large screens. In the library only some 3% were active in any assay of this set; here they are far more common.

Cc1cc2ccccn2c1C(C[N+](=O)[O-])c1ccc(N(C)C)cc1 (centres undefined)	ABHD5 PLIN5 PPI 23.1
C=C1C(=O)O[C@@H]2[C@H]3O[C@]3(C)CC/C=C(\C)CC[C@@H]12	none
O=C(N/N=C\c1cc([N+](=O)[O-])ccc1N1CCOCC1)c1ccccn1	none
CCOC(=O)CSC1=NC(=O)/C(=C/c2ccc(OC)cc2)S1	B2AR ag 69.4
O=c1oc2c(CN3CCN(CCO)CC3)c(O)ccc2cc1-c1ccccn1	B2AR ag 42.5
CC1(C)C(/C=C/C=C/C=C/C=C2\N(CCCCS(=O)(=O)O)c3ccc4ccccc4c3C2(C)C)=[N+](CCCCS(=O)(=O)[O-])c2ccc3ccccc3c21	ABHD5 PLIN5 PPI 53.7, B2AR ag 57.5
COc1cc(/C=C/C(=O)OCC(=O)NCCc2ccccc2)cc(OC)c1OC	none
COCCN1C(=O)COc2ccccc2C1C(=O)NCc1ccccc1 (centres undefined)	none (no result: MC4R antagonist, MC4R ag barr, PfGluPho inh, B2AR ag)
FC(F)(F)c1nc2ccccc2nc1N/N=C/c1c(Cl)cccc1Cl	MC4R ag barr 8.3
O=C1c2cccnc2-c2ncccc21	none
COc1ccc(-c2cc(C(F)(F)F)nc(S(=O)(=O)CCCC(=O)Nc3cccc(O)c3)n2)cc1OC	ABHD5 PLIN5 PPI 23 (no result: B2AR ag)
C#CCOCCOCCOCCNc1nc(N2CCN(C(=O)CCCCCCCCCCNC(=O)[C@H](CO)n3cc(CCCSC)nn3)CC2)nc(N2CCN(C(=O)CCCCCCCCCCNC(=O)[C@H](CCCN=C(N)N)n3cc(C[C@@H](C)CC)nn3)CC2)n1	MC4R antagonist 53, ABHD5 PLIN5 PPI 70, B2AR ag 89
O=C(c1ccccc1)N1CCN(C(=O)c2nn3c(C(F)(F)F)cc(-c4ccco4)nc3c2Br)CC1	ABHD5 PLIN5 PPI 22.3
COc1cccc(-n2nnnc2S(C)(=O)=O)c1	MC4R antagonist 43.1, ABHD5 PLIN5 PPI 67.8
CCOC(=O)c1c(NC(=O)CSc2nnnn2-c2ccc(OC)cc2)sc(C)c1C	PfGluPho inh 90.1
NC(CCc1ccccc1)c1csc(NC(=O)Nc2cccc(Cl)c2)n1 (centres undefined)	none (no result: PfGluPho inh, B2AR ag)
CCCN(CCO)CCCc1ccccc1	none
O=C(NC1CC1)c1ccc(-c2ccc3nccn3c2)cc1	none (no result: PfGluPho inh, B2AR ag)
COC(=O)c1ccc(C2NC(=S)N(c3ccccc3)C(C)=C2C(=O)Nc2ccccc2OC)cc1 (centres undefined)	B2AR ag 46.5
O=C(Oc1ccc2ccccc2c1Br)N1CCCCCC1	B2AR ag 62.0
CCOc1ccc2oc(C(=O)Nc3ccc(N4CCOCC4)cc3)c(C)c2c1	MC4R ag barr 9.3
Oc1cccc(C=NN=C2c3ccccc3-c3ccccc32)c1	none
COc1cc(-c2cc(C(=O)Nc3ccccc3N3CCOCC3)c3ccccc3n2)cc(OC)c1OC	none
CCOC(=O)C1=C(c2ccccc2)NC(=O)NC1c1ccc(O)c(Cl)c1 (centres undefined)	MC4R ag barr 52.2
COc1cccc(NC(=O)Nc2nc(-c3ccc(OC)c(OC)c3)cs2)c1	MC4R ag barr 18.5
COc1ccc(-c2n[nH]c(C)c2-c2cscn2)c(O)c1	none
Cc1cccc(C(=O)Nc2nnc(S(=O)(=O)N(C)Cc3ccco3)s2)c1	PfGluPho inh 95
COc1ccccc1-c1cc(C(=O)Nc2cccnc2Cl)no1	none
C=CCCC1CN(CCCC)S(=O)(=O)c2c(F)cccc2O1 (centres undefined)	none
O=C(Nc1nccs1)c1ccc(Cl)cc1[N+](=O)[O-]	none
COC(CN1C(=O)C(=O)/C(=C(/O)c2ccccc2)C1c1ccccn1)OC (centres undefined)	none
CC1(c2ccc(Cl)cc2)NC(=O)N(CC(=O)Nc2ccc(N3CCCCC3)cc2)C1=O (centres undefined)	none
CN(C)S(=O)(=O)c1cccc(C(=O)NCCOC(=O)c2cc(F)c(F)cc2Cl)c1	none
COc1ccc(C2C(O)C(c3c[nH]c4ccccc34)=NN2C(=O)CCl)cc1 (centres undefined)	MC4R ag barr 16
CCn1c(/C=C/c2cc[n+](C)cc2)nc2ccccc21	none
CN1CCN/C1=C(/C(Cl)=C(Cl)Cl)[N+](=O)[O-]	MC4R antagonist 36
COCCCNC(=O)C1=CCN(S(=O)(=O)c2ccc(C)cc2)CC1	none
O=C(COc1cccc(Cl)c1)N/N=C\c1cc2ccccc2nc1Cl	MC4R ag barr 9.0
Cc1ccc(Cc2c(-c3ccc(C)cc3)nc3ccc(Br)cn23)cc1	none (no result: B2AR ag)
O=Cc1ccc(Sc2nnc(-c3ccccc3)o2)c([N+](=O)[O-])c1	PfGluPho inh 94.0
Cc1oc(-c2ccc3c(c2)OCCO3)cc1C(=O)NCC(=O)O	ABHD5 PLIN5 PPI 22
CCOC(=O)[C@H]1[C@H]2COc3ccc(Cl)cc3[C@@H]2N2C(=O)c3cc(F)c(F)cc3NC(=O)[C@@]12C	none
O=C(Oc1cccc2cccnc12)c1cccc([N+](=O)[O-])c1	none
CC1CCN(c2oc(-c3ccc(F)cc3)nc2C#N)CC1	none
O=C(OCn1ncc(Br)c(Br)c1=O)c1ccccc1Cl	B2AR ag 48.9
O=C(COC(=O)c1ccc(F)cc1Cl)NC1CCCCCCC1	MC4R ag barr 8.6
Cc1cccc(N2CCN(c3nc4ccccc4n4cnnc34)CC2)c1C	B2AR ag 42.1
CC(C)c1ccc(S(=O)(=O)/N=C2/C=C(Sc3ncn[nH]3)C(=O)c3ccccc32)cc1	MC4R antagonist 29.4, PfGluPho inh 104.1
O=C(/C=C/c1ccccc1)NNC(=O)c1cccnc1	none
COc1cc(-c2cc(OC)c3c(C)oc(C)c3c(=O)c2)ccc1O	none
C#CCOCCOCCOCCNc1nc(N2CCN(C(=O)CCCCCCCCCCNC(=O)[C@@H](CCC(=O)O)n3cc(CCCCCN)nn3)CC2)nc(N2CCN(C(=O)CCCCCCCCCCNC(=O)[C@H]([C@@H](C)CC)n3cc(CCCCCN)nn3)CC2)n1	ABHD5 PLIN5 PPI 51, B2AR ag 52
Cc1cc(NC(=O)CCS(=O)(=O)c2nc(-c3ccccc3)cc(C(F)(F)F)n2)no1	ABHD5 PLIN5 PPI 42
CCOc1ncccc1C(=O)Nc1ccc(C)cn1	none
Cc1ccc(Nc2c(-c3ccc(C)o3)nc3cnccn23)cc1	PfGluPho inh 68.5
CC(C)(Cc1ccccc1)/[N+]([O-])=C\c1ccc(C(F)(F)F)cc1	none
Oc1ccc(/C=N/Nc2ccnc3cc(Cl)ccc23)c(O)c1O	B2AR ag 105.9
COc1cccc(C2Oc3ccccc3C3CC(c4cccs4)=NN32)c1 (centres undefined)	ABHD5 PLIN5 PPI 22.1
CCOC(=O)C1CCN(S(=O)(=O)c2c(Cl)ccc3nonc23)CC1	B2AR ag 79.1 (no result: PfGluPho inh)
CCN1C(Nc2ccccc2)=NC[C@@H]1Cc1ccccc1	none
COCCNC(=O)c1ccc(N2CC3CC(C2)c2cccc(=O)n2C3)c(NC(=O)c2ccccc2Cl)c1 (centres undefined)	none (no result: B2AR ag)
CC1(C(=O)Nc2cnc3ccccc3c2)CCN1C(=O)CCc1ccccc1 (centres undefined)	none (no result: PfGluPho inh, B2AR ag)
COc1cc(OC)nc(Nc2nc(C(N)Cc3ccc(F)cc3)cs2)n1 (centres undefined)	none (no result: PfGluPho inh, B2AR ag)
Cc1cc(C(=O)COC(=O)c2cc(O)c3ccccc3c2O)c(C)n1CC1CCCO1 (centres undefined)	PfGluPho inh 78.4
C#CC[N+](C)(C)CCCCCCCCCC	none
C[C@@H]1CN([C@@H](C)CO)S(=O)(=O)c2ccc(Br)cc2O[C@H]1CN(C)Cc1ccccn1	none (no result: B2AR ag)

Source: PubChem
